Results reported in ChEMBL document CHEMBL3352499, “One pot three components microwave assisted and conventional synthesis of new 3-(4-chloro-2-hydroxyphenyl)-2-(substituted) thiazolidin-4-one as antimicrobial agents” (Bioorg Med Chem Lett, 2014).
Converted amounts (≈) assume the structure as drawn. Structures can show the parent of a compound that is named as a salt.

Tested on: Aspergillus niger
Test: Fungicidal activity against Aspergillus niger NCIM-1196 after 48 to 72 hrs by two fold serial macrodilution technique
Assay type: functional
Conditions: not given
Outline: (§1)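 Serial subcultivation followed 72 h of exposure to compounds dissolved in saline containing 5% DMSO. MBC/MFC was the lowest concentration with no visible growth, taken as 99.5% killing of the original inoculum. Runs were in triplicate, with the mean reading used.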

SMILES	MFC [µg/mL]
OC(Cn1cncn1)(Cn1cncn1)c1ccc(F)cc1F [FLUCONAZOLE]	16.5 (≈ 53.9 µM)
Clc1ccc(COC(Cn2ccnc2)c2ccc(Cl)cc2Cl)c(Cl)c1 (stereo not drawn) [MICONAZOLE]	12.5 (≈ 30 µM)

Tested on: Aspergillus flavus
Test: Fungicidal activity against Aspergillus flavus NCIM-539 after 48 to 72 hrs by two fold serial macrodilution technique
Assay type: functional
Conditions: not given
Outline: as §1

SMILES	MFC [µg/mL]
OC(Cn1cncn1)(Cn1cncn1)c1ccc(F)cc1F [FLUCONAZOLE]	16.5 (≈ 53.9 µM)
Clc1ccc(COC(Cn2ccnc2)c2ccc(Cl)cc2Cl)c(Cl)c1 (stereo not drawn) [MICONAZOLE]	12.5 (≈ 30 µM)

Tested on: Cryptococcus neoformans
Test: Fungicidal activity against Cryptococcus neoformans NCIM-3378 after 48 to 72 hrs by two fold serial macrodilution technique
Assay type: functional
Conditions: not given
Outline: as §1

SMILES	MFC [µg/mL]
OC(Cn1cncn1)(Cn1cncn1)c1ccc(F)cc1F [FLUCONAZOLE]	16.5 (≈ 53.9 µM)
Clc1ccc(COC(Cn2ccnc2)c2ccc(Cl)cc2Cl)c(Cl)c1 (stereo not drawn) [MICONAZOLE]	12.5 (≈ 30 µM)

Tested on: MCF7
Test: Cytotoxicity against human MCF7 cells by SRB method
Assay type: cell-based
Conditions: not given
Outline: (§2)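 SRB colorimetric growth assay. IC50, in µM, was the concentration inhibiting cell growth by 50% relative to untreated control cells. Runs were in triplicate in three independent experiments, with means reported. The positive control was doxorubicin.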

SMILES	IC50 [nM]
COc1cccc2c1C(=O)c1c(O)c3c(c(O)c1C2=O)C[C@@](O)(C(=O)CO)C[C@@H]3O[C@H]1C[C@H](N)[C@H](O)[C@H](C)O1 [DOXORUBICIN HYDROCHLORIDE]	< 100

Tested on: Aspergillus niger
Test: Antimicrobial activity against Aspergillus niger NCIM-1196 after 20 hrs by two fold serial macrodilution technique
Assay type: functional
Conditions: NCIM-1196, 20 h

SMILES	MIC [µg/mL]
OC(Cn1cncn1)(Cn1cncn1)c1ccc(F)cc1F [FLUCONAZOLE]	6.25 (≈ 20.4 µM)
Clc1ccc(COC(Cn2ccnc2)c2ccc(Cl)cc2Cl)c(Cl)c1 (stereo not drawn) [MICONAZOLE]	3.25 (≈ 7.81 µM)

Tested on: HeLa
Test: Cytotoxicity against human HeLa cells by SRB method
Assay type: cell-based
Conditions: not given
Outline: as §2

SMILES	IC50 [nM]
COc1cccc2c1C(=O)c1c(O)c3c(c(O)c1C2=O)C[C@@](O)(C(=O)CO)C[C@@H]3O[C@H]1C[C@H](N)[C@H](O)[C@H](C)O1 [DOXORUBICIN HYDROCHLORIDE]	< 100

Tested on: Aspergillus flavus
Test: Antimicrobial activity against Aspergillus flavus NCIM-539 after 20 hrs by two fold serial macrodilution technique
Assay type: functional
Conditions: NCIM-539, 20 h

SMILES	MIC [µg/mL]
OC(Cn1cncn1)(Cn1cncn1)c1ccc(F)cc1F [FLUCONAZOLE]	6.25 (≈ 20.4 µM)
Clc1ccc(COC(Cn2ccnc2)c2ccc(Cl)cc2Cl)c(Cl)c1 (stereo not drawn) [MICONAZOLE]	3.25 (≈ 7.81 µM)

Tested on: Staphylococcus aureus
Test: Antimicrobial activity against Staphylococcus aureus NCIM-2901 after 20 hrs by two fold serial macrodilution technique
Assay type: functional
Conditions: NCIM-2901, 20 h
Outline: (§3)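 Serial macrodilution in 96-well microtiter plates. Compounds were dissolved in saline (0.8% NaCl) containing 5% DMSO, and strains were incubated with a range of concentrations for 20 h at 37 °C on a rotary shaker (160 rpm). MIC was the lowest concentration without growth. Runs were in triplicate, with the mean taken. The negative control was 5% DMSO.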

SMILES	MIC [µg/mL]
CC1(C)S[C@@H]2[C@H](NC(=O)[C@H](N)c3ccccc3)C(=O)N2[C@H]1C(=O)O [AMPICILLIN]	12.5 (≈ 35.8 µM)

Tested on: Escherichia coli
Test: Antimicrobial activity against Escherichia coli NCIM-2256 after 20 hrs by two fold serial macrodilution technique
Assay type: functional
Conditions: NCIM-2256, 20 h
Outline: as §3

SMILES	MIC [µg/mL]
CC1(C)S[C@@H]2[C@H](NC(=O)[C@H](N)c3ccccc3)C(=O)N2[C@H]1C(=O)O [AMPICILLIN]	12.5 (≈ 35.8 µM)
O=C(O)c1cn(C2CC2)c2cc(N3CCNCC3)c(F)cc2c1=O [CIPROFLOXACIN]	7.5 (≈ 22.6 µM)

Tested on: Candida albicans
Test: Antimicrobial activity against Candida albicans NCIM-3471 after 20 hrs by two fold serial macrodilution technique
Assay type: functional
Conditions: NCIM-3471, 20 h

SMILES	MIC [µg/mL]
OC(Cn1cncn1)(Cn1cncn1)c1ccc(F)cc1F [FLUCONAZOLE]	10 (≈ 32.7 µM)
Clc1ccc(COC(Cn2ccnc2)c2ccc(Cl)cc2Cl)c(Cl)c1 (stereo not drawn) [MICONAZOLE]	3.25 (≈ 7.81 µM)

Tested on: Bacillus subtilis
Test: Bactericidal activity against Bacillus subtilis NCIM-2063 after 72 hrs by two fold serial macrodilution technique
Assay type: functional
Conditions: NCIM-2063, 72 h
Outline: as §1

SMILES	MBC [µg/mL]
CC1(C)S[C@@H]2[C@H](NC(=O)[C@H](N)c3ccccc3)C(=O)N2[C@H]1C(=O)O [AMPICILLIN]	17.5 (≈ 50.1 µM)
O=C(O)c1cn(C2CC2)c2cc(N3CCNCC3)c(F)cc2c1=O [CIPROFLOXACIN]	13 (≈ 39.2 µM)

Tested on: Cryptococcus neoformans
Test: Antimicrobial activity against Cryptococcus neoformans NCIM-3378 after 20 hrs by two fold serial macrodilution technique
Assay type: functional
Conditions: NCIM-3378, 20 h

SMILES	MIC [µg/mL]
OC(Cn1cncn1)(Cn1cncn1)c1ccc(F)cc1F [FLUCONAZOLE]	6.25 (≈ 20.4 µM)
Clc1ccc(COC(Cn2ccnc2)c2ccc(Cl)cc2Cl)c(Cl)c1 (stereo not drawn) [MICONAZOLE]	3.25 (≈ 7.81 µM)

Tested on: Salmonella typhimurium
Test: Bactericidal activity against […] after 72 hrs by two fold serial macrodilution technique
Assay type: functional, Salmonella enterica subsp. enterica serovar Typhimurium
Conditions: Salmonella enterica
Outline: as §1

SMILES	MBC [µg/mL]
CC1(C)S[C@@H]2[C@H](NC(=O)[C@H](N)c3ccccc3)C(=O)N2[C@H]1C(=O)O [AMPICILLIN]	17.5 (≈ 50.1 µM)
O=C(O)c1cn(C2CC2)c2cc(N3CCNCC3)c(F)cc2c1=O [CIPROFLOXACIN]	8 (≈ 24.1 µM)

Tested on: Candida albicans
Test: Fungicidal activity against Candida albicans NCIM-3471 after 48 to 72 hrs by two fold serial macrodilution technique
Assay type: functional
Conditions: not given
Outline: as §1

SMILES	MFC [µg/mL]
OC(Cn1cncn1)(Cn1cncn1)c1ccc(F)cc1F [FLUCONAZOLE]	22.5 (≈ 73.5 µM)
Clc1ccc(COC(Cn2ccnc2)c2ccc(Cl)cc2Cl)c(Cl)c1 (stereo not drawn) [MICONAZOLE]	12.5 (≈ 30 µM)

Tested on: Escherichia coli
Test: Bactericidal activity against Escherichia coli NCIM-2256 after 72 hrs by two fold serial macrodilution technique
Assay type: functional
Conditions: NCIM-2256, 72 h
Outline: as §1

SMILES	MBC [µg/mL]
CC1(C)S[C@@H]2[C@H](NC(=O)[C@H](N)c3ccccc3)C(=O)N2[C@H]1C(=O)O [AMPICILLIN]	17.5 (≈ 50.1 µM)
O=C(O)c1cn(C2CC2)c2cc(N3CCNCC3)c(F)cc2c1=O [CIPROFLOXACIN]	8 (≈ 24.1 µM)

Tested on: Salmonella typhimurium
Test: Antimicrobial activity against […] after 20 hrs by two fold serial macrodilution technique
Assay type: functional, Salmonella enterica subsp. enterica serovar Typhimurium
Conditions: Salmonella enterica
Outline: as §3

SMILES	MIC [µg/mL]
CC1(C)S[C@@H]2[C@H](NC(=O)[C@H](N)c3ccccc3)C(=O)N2[C@H]1C(=O)O [AMPICILLIN]	12.5 (≈ 35.8 µM)
O=C(O)c1cn(C2CC2)c2cc(N3CCNCC3)c(F)cc2c1=O [CIPROFLOXACIN]	7.5 (≈ 22.6 µM)

Tested on: Bacillus subtilis
Test: Antimicrobial activity against Bacillus subtilis NCIM-2063 after 20 hrs by two fold serial macrodilution technique
Assay type: functional
Conditions: NCIM-2063, 20 h
Outline: as §3

SMILES	MIC [µg/mL]
CC1(C)S[C@@H]2[C@H](NC(=O)[C@H](N)c3ccccc3)C(=O)N2[C@H]1C(=O)O [AMPICILLIN]	12.5 (≈ 35.8 µM)
O=C(O)c1cn(C2CC2)c2cc(N3CCNCC3)c(F)cc2c1=O [CIPROFLOXACIN]	6.25 (≈ 18.9 µM)

Tested on: Staphylococcus aureus
Test: Bactericidal activity against Staphylococcus aureus NCIM-2901 after 72 hrs by two fold serial macrodilution technique
Assay type: functional
Conditions: NCIM-2901, 72 h
Outline: as §1

SMILES	MBC [µg/mL]
CC1(C)S[C@@H]2[C@H](NC(=O)[C@H](N)c3ccccc3)C(=O)N2[C@H]1C(=O)O [AMPICILLIN]	17.5 (≈ 50.1 µM)
O=C(O)c1cn(C2CC2)c2cc(N3CCNCC3)c(F)cc2c1=O [CIPROFLOXACIN]	13 (≈ 39.2 µM)
